Test results reported in ChEMBL document CHEMBL1126093, “Structural features of substituted purine derivatives compatible with depletion of human O6-alkylguanine-DNA alkyltransferase” (J Med Chem, 1992).
Active and inactive are the calls of the source. No cut-off for these calls is given here.

Assays:
[1] = biological target: T1, Methylated-DNA--protein-cysteine methyltransferase (Homo sapiens) (UniProt P16455); experiment: In vitro inhibition of human alkyl transferase in HT-29 cell-free extracts.
T1 sequence (whole entry): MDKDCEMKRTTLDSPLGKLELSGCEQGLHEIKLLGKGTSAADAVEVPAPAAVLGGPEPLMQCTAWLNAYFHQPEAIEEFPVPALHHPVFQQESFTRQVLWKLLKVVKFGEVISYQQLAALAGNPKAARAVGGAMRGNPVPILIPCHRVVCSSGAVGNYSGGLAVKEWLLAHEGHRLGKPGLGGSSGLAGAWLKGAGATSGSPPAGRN
In short: (§1)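 HT29 crude cell extract incubated 30 min with derivative (0–400 μM, from 100 mM DMSO stocks) in 50 mM Tris-HCl pH 7.5, 0.1 mM EDTA, 5 mM DTT. Remaining AGT activity measured as loss of O⁶-[³H]methylguanine from [³H]methylnitrosourea-methylated calf thymus DNA. Dose for 50% inactivation read from %-activity-remaining vs dose plots; at least duplicates averaged.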

[2] = biological target: T1, Methylated-DNA--protein-cysteine methyltransferase (Homo sapiens); experiment: Inhibitory activity against alkyl transferase in HT-29 cells; assay type: cell-based
In short: (§2)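 HT29 cells plated at 5 × 10⁶ per T75 flask and grown 3 days. Medium then replaced with medium holding increasing derivative concentrations (range 0.05–400 μM where soluble) for 4 h. Cells rinsed with PBS, harvested, frozen at -80 °C, then extracted. AGT activity assayed by O⁶-[³H]methylguanine loss from [³H]methylated DNA. 50% inactivation dose taken from plots; at least duplicates.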

[3] = biological target: T1, Methylated-DNA--protein-cysteine methyltransferase (Homo sapiens); experiment: Inhibitory activity against alkyl transferase in HT-29 cell-free extracts; inactive; in short: as §1
[4] = biological target: T1, Methylated-DNA--protein-cysteine methyltransferase (Homo sapiens); experiment: The compound was tested for its inhibitory activity against alkyl transferase in HT-29 cells; inactive; assay type: cell-based; in short: as §2

Compound	ED50 [1]	ED50 [2]	ED50 [3]	ED50 [4]
NC(=O)Cn1cnc2nc(N)nc(OCc3ccccc3)c21			inactive	
COc1nc(N)nc2nc[nH]c12	350 µM	120 µM		
C=CCOc1nc(N)nc2nc[nH]c12	20 µM	4 µM		
Nc1nc(OCc2ccccc2)c2ncn(C3O[C@H](CO)[C@@H](O)[C@H]3O)c2n1 (some centres undefined)	11 µM	2 µM		
NC(=O)Cn1cnc2c(OCc3ccccc3)nc(N)nc21	47 µM	7.5 µM		
Cc1ccc(CSc2[nH]c(N)nc3ncnc2-3)cc1			inactive	
Cc1ccc(COc2nc(N)nc3c2ncn3C2O[C@H](CO)[C@@H](O)[C@H]2O)cc1 (some centres undefined)	9 µM	3 µM		
N#CCn1cnc2c(OCc3ccccc3)nc(N)nc21	13 µM	0.8 µM		
c1ccc(COc2[nH]cnc3ncnc2-3)cc1	85 µM	36 µM		
N#CCn1cnc2nc(N)nc(OCc3ccccc3)c21			inactive	
Nc1nc(OCc2ccc(Cl)cc2)c2ncn(C3O[C@H](CO)[C@@H](O)[C@H]3O)c2n1 (some centres undefined)	10 µM	5 µM		
CCOC(=O)Cn1cnc2nc(N)nc(OCc3ccccc3)c21			inactive	
CCOC(=O)Cn1cnc2c(OCc3ccccc3)nc(N)nc21	30 µM	3 µM		

Further lines, results first:

ED50 [1]	ED50 [2]	ED50 [3]	ED50 [4]	Compound
0.2 µM	0.08 µM			Nc1nc(OCc2ccc(Cl)cc2)c2[nH]cnc2n1
		inactive		Nc1nc(SCc2ccccc2)c2[nH]cnc2n1
		inactive		CCC(O)Cn1cnc2nc(N)nc(OCc3ccccc3)c21 (centres undefined)
157 µM			inactive	Nc1nc(OCc2ccccc2)c2ncn(CC(=O)O)c2n1
			inactive	Nc1nc(OCc2ccccc2)c2c(ncn2CC(=O)O)n1
		inactive		Nc1nc(SCc2ccc([N+](=O)[O-])cc2)c2ncn([C@@H]3O[C@H](CO)[C@@H](O)[C@H]3O)c2n1
2 µM	0.5 µM			Nc1nc(OCc2ccccc2)c2ncn([C@H]3C[C@H](O)[C@@H](CO)O3)c2n1
		inactive		Nc1nc(O)c2c(ncn2Cc2ccccc2)n1
13 µM	2 µM			CCC(O)Cn1cnc2c(OCc3ccccc3)nc(N)nc21 (centres undefined)
0.2 µM	0.05 µM			Nc1nc(OCc2ccc(F)cc2)c2[nH]cnc2n1
0.2 µM	0.08 µM			Cc1ccc(COc2nc(N)nc3nc[nH]c23)cc1
